What follows are compounds tested on Pseudomonas aeruginosa (assay: Antimicrobial activity against carbapenem-resistant Pseudomonas aeruginosa isolate).
Assay type: functional
Procedure, shortened: (§1)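 P. aeruginosa isolates came from rectal and oropharyngeal swabs of ICU patients, plated on MacConkey agar and incubated at 37°C for 48 h. Gram-negative, oxidase-positive bacilli were identified by conventional biochemical tests. Intermediate isolates were scored as resistant. Clonality was checked by PFGE (6 V/cm, 14°C, 23 h, 5–25 s pulses), read by Tenover criteria.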

**Q.** `O=C(O)c1cn(C2CC2)c2cc(N3CCNCC3)c(F)cc2c1=O` [CIPROFLOXACIN] was tested. Which MIC did it give?
**A.** ≥ 2 µg/mL

**Q.** With `CC(C)(O/N=C(\C(=O)N[C@@H]1C(=O)N2C(C(=O)[O-])=C(C[n+]3ccccc3)CS[C@H]12)c1csc(N)n1)C(=O)O` [CEFTAZIDIME] as the compound, how does the MIC read?
**A.** > 8 µg/mL

**Q.** How did the MIC turn out when `CC1(C)S[C@@H]2[C@H](NC(=O)[C@H](C(=O)O)c3ccsc3)C(=O)N2[C@H]1C(=O)O` [TICARCILLIN] was run?
**A.** > 64 µg/mL

**Q.** With `CCN1CCN(C(=O)N[C@@H](C(=O)N[C@@H]2C(=O)N3[C@@H]2SC(C)(C)[C@@H]3C(=O)O)c2ccccc2)C(=O)C1=O` [PIPERACILLIN] as the compound, how does the MIC read?
**A.** > 64 µg/mL

**Q.** Which MIC does the source give for `C[C@H]1[C@H](NC(=O)/C(=N\OC(C)(C)C(=O)O)c2csc(N)n2)C(=O)N1S(=O)(=O)O` [AZTREONAM] here?
**A.** > 8 µg/mL

**Q.** Which MIC does the source give for `NC[C@H]1O[C@H](O[C@H]2[C@H](O)[C@@H](O[C@H]3O[C@H](CO)[C@@H](O)[C@H](N)[C@H]3O)[C@H](N)C[C@@H]2N)[C@H](N)C[C@@H]1O` [TOBRAMYCIN] here?
**A.** > 4 µg/mL

**Q.** With `NCC[C@H](O)C(=O)N[C@@H]1C[C@H](N)[C@@H](O[C@H]2O[C@H](CN)[C@@H](O)[C@H](O)[C@H]2O)[C@H](O)[C@H]1O[C@H]1O[C@H](CO)[C@@H](O)[C@H](N)[C@H]1O` [AMIKACIN] as the compound, how does the MIC read?
**A.** > 16 µg/mL

**Q.** For `CC(O)[C@H]1C(=O)N2C(C(=O)O)=C(SCCNC=N)C[C@H]12` (single isomer, unassigned) [IMIPENEM ANHYDROUS], which MIC is on record?
**A.** ≥ 8 µg/mL

**Q.** `C[C@@H](O)[C@H]1C(=O)N2C(C(=O)O)=C(S[C@@H]3CN[C@H](C(=O)N(C)C)C3)[C@H](C)[C@H]12` [MEROPENEM] was tested. Which MIC did it give?
**A.** ≥ 8 µg/mL

Each compound was assayed on Pseudomonas aeruginosa (assay: Antimicrobial activity against carbapenem-resistant Pseudomonas aeruginosa assessed as percent resistant isolates).
Assay type: functional
Procedure, shortened: as §1

**Q.** With `O=C(O)c1cn(C2CC2)c2cc(N3CCNCC3)c(F)cc2c1=O` [CIPROFLOXACIN] as the compound, how does the Activity read?
**A.** 59.5%

**Q.** With `CC(C)(O/N=C(\C(=O)N[C@@H]1C(=O)N2C(C(=O)[O-])=C(C[n+]3ccccc3)CS[C@H]12)c1csc(N)n1)C(=O)O` [CEFTAZIDIME] as the compound, how does the Activity read?
**A.** 28.5%

**Q.** For `CC1(C)S[C@@H]2[C@H](NC(=O)[C@H](C(=O)O)c3ccsc3)C(=O)N2[C@H]1C(=O)O` [TICARCILLIN], which Activity is on record?
**A.** 28.5%

**Q.** With `CCN1CCN(C(=O)N[C@@H](C(=O)N[C@@H]2C(=O)N3[C@@H]2SC(C)(C)[C@@H]3C(=O)O)c2ccccc2)C(=O)C1=O` [PIPERACILLIN] as the compound, how does the Activity read?
**A.** 21%

**Q.** How did the Activity turn out when `C[C@H]1[C@H](NC(=O)/C(=N\OC(C)(C)C(=O)O)c2csc(N)n2)C(=O)N1S(=O)(=O)O` [AZTREONAM] was run?
**A.** 33%

**Q.** `NC[C@H]1O[C@H](O[C@H]2[C@H](O)[C@@H](O[C@H]3O[C@H](CO)[C@@H](O)[C@H](N)[C@H]3O)[C@H](N)C[C@@H]2N)[C@H](N)C[C@@H]1O` [TOBRAMYCIN] was tested. Which Activity did it give?
**A.** 55%

**Q.** How did the Activity turn out when `NCC[C@H](O)C(=O)N[C@@H]1C[C@H](N)[C@@H](O[C@H]2O[C@H](CN)[C@@H](O)[C@H](O)[C@H]2O)[C@H](O)[C@H]1O[C@H]1O[C@H](CO)[C@@H](O)[C@H](N)[C@H]1O` [AMIKACIN] was run?
**A.** 19%

**Q.** For `CC(O)[C@H]1C(=O)N2C(C(=O)O)=C(SCCNC=N)C[C@H]12` (single isomer, unassigned) [IMIPENEM ANHYDROUS], which Activity is on record?
**A.** 100%

**Q.** Which Activity does the source give for `C[C@@H](O)[C@H]1C(=O)N2C(C(=O)O)=C(S[C@@H]3CN[C@H](C(=O)N(C)C)C3)[C@H](C)[C@H]12` [MEROPENEM] here?
**A.** 59.5%

Reference: ChEMBL document CHEMBL1145466, “Effects of carbapenem exposure on the risk for digestive tract carriage of intensive care unit-endemic carbapenem-resistant Pseudomonas aeruginosa strains in critically ill patients” (2007)
